High-throughput results deposited in PubChem BioAssay by Johns Hopkins Ion Channel Center.
MrgX1 agonist: agonists of human MrgX1 receptor, primary screen, HEK293 cells, Fluo-4 calcium flux; AID 588627, 2011; hit rate 0.44% among 310,000; B-score at 10 µM; Fluo-4 calcium fluorescence, agonist mode; stronger effect = higher value; Mas-related G-protein coupled receptor member X1 (Homo sapiens), Q96LB2;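 active means calcium response B-score plate-corrected fluorescence ratio at least 3 library SD, with starting fluorescence B-score inside 5 SD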
Target sequence (Q96LB2 whole entry, looked up): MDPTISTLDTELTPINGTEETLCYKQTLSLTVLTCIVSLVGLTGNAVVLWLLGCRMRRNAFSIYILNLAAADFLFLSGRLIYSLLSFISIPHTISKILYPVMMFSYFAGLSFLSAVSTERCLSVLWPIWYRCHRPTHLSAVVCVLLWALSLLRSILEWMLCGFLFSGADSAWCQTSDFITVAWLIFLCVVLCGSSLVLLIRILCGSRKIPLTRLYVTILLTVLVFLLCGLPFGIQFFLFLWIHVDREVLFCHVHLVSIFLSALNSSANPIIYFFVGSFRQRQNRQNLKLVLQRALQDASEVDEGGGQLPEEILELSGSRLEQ
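Material: HEK293 cells stably expressing human MrgX1 receptor | Quantity: 15,000 cells per well | Times: Cells plated overnight, dye loaded 0.5 h 37 °C, 0.5 h room temperature | Measured by: Kinetic Fluo-4 NW fluorescence of intracellular calcium | Control set: Positive and negative controls per plate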
MrgX1 antagonist: antagonists of human MrgX1 receptor, primary screen, HEK293 cells, Fluo-4 calcium flux | Mas-related G-protein coupled receptor member X1 (Homo sapiens), Q96LB2 | BAM8-22 antagonism; stronger effect = lower value | B-score at 10 µM | hit rate 1.3% among 310,000;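 active means calcium-response B-score plate-corrected more than 3 library SD below zero, starting fluorescence within 5 deviations, no agonist response on first addition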;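 further: peak minus trough fluorescence over baseline after final BAM8-22 challenge near maximal dose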
RGS4 inh: RGS4 inhibitors, primary screen, cell-based, HEK293 M3R inducible RGS4, calcium flux; hit rate 0.45% among 310,000; B-score at 10 µM; Fluo-4 calcium flux; stronger effect = higher value; triggered by carbachol at its EC20;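 active means B-score, a plate-corrected calcium signal, over three deviations above library mean, with baseline fluorescence within five deviations of library mean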;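 further: RGS4 expression induced by doxycycline in cells with stable M3 receptor; B-score is computed from the integrated fluorescence ratio over baseline after carbachol; higher B-score means a larger calcium signal and so more RGS4 inhibition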
Target sequence (P49798 whole entry, looked up): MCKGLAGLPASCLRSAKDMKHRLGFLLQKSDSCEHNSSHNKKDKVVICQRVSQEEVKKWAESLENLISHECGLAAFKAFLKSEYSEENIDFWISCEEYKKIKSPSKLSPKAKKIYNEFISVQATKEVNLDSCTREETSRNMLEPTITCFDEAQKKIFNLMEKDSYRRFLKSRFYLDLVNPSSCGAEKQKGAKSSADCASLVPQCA
RGS4 pot: RGS4 potentiators or activators, primary screen, cell-based, HEK293 M3R inducible RGS4, calcium flux. carbachol calcium flux Fluo4; stronger effect = lower value. B-score at 10 µM. hit rate 0.92% among 310,000. AID 463111, 2010;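 active means B-score of the integrated calcium signal more than 4 SD below the library mean, with starting fluorescence not abnormally high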;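 further: negative B-score means reduced calcium response which marks RGS4 activation or potentiation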
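Assay system: Inducible-RGS4 HEK293 cells carrying M3 receptor | Schedule: Compound preincubation 20 min at room temperature before agonist | Signal: Kinetic calcium fluorescence imaging with Fluo4-AM dye, 2 µM | Read-out basis: B score from integrated fluorescence ratio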
MrgX1 allo act: positive allosteric modulators of MrgX1, primary screen, HEK293 cells, Fluo-4 calcium flux; Mas-related G-protein coupled receptor member X1 (Homo sapiens), Q96LB2; hit rate 0.63% among 310,000; AID 588675, 2011; B-score at 10 µM; FDSS; stronger effect = higher value;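 active means plate-corrected calcium response at least 3 library SD above typical, normal starting fluorescence, not activating the receptor alone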;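 further: compound read alongside a low EC10 to EC30 dose of BAM8-22 agonist; peak minus trough fluorescence over baseline measured at the second addition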
RGS4 block valid: enhanced carbachol calcium response, M3R/RGS4 cells, RGS4 inhibitor project, cell-based, validation screen, HEK293 M3R/RGS4, calcium flux | AID 492999, 2010 | calcium response, % at 10 µM | hit rate 65% among 1,700 | carbachol calcium Fluo-4 fluorescence; carbachol added at its EC20; 0 = buffer wells, 100 = carbachol control | shares compounds with RGS4 inh;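 active means duplicate-averaged calcium response above the buffer-only control mean plus 5 SD of those controls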;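 further: integrated fluorescence ratio F max minus min over baseline F0; higher response in RGS4-induced cells means RGS4 inhibition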
M3R Ca ctr: carbachol calcium response in non-induced M3R cells, confirmation, counter-screen for RGS4 inhibitor project, cell-based, HEK293 M3R; hit rate 20% among 1,900; shares compounds with RGS4 inh; carbachol calcium Fluo-4; submaximal (EC20) carbachol stimulus; buffer wells 0%, carbachol control wells 100%; activity (percent), % at 10 µM; call rule not given here;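 further: RGS4 induction absent so cells express M3R without RGS4; higher means more calcium signal and flags a non-specific hit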
RGS4 inh ctr2: second counter-screen for RGS4 inhibitors: non-induced cells without carbachol; hit rate 22% among 1,900; calcium response (agonist-mode artifact), % at 10 µM; shares compounds with RGS4 inh; AID 493001; HEK293 M3R/RGS4 non-induced, Fluo-4 calcium, no carbachol; normalised: buffer wells 0%, carbachol wells 100%;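 active means duplicate-averaged calcium rise in uninduced cells above buffer wells' mean plus 5 SD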
* = called active by the depositor; i = inactive; . = not tested or not shown. The list is not random: actives were taken first. Their share in the collection is about 3.5%.

SMILES | MrgX1 agonist | MrgX1 antagonist | RGS4 inh | RGS4 pot | MrgX1 allo act | M3R Ca ctr | RGS4 inh ctr2 | others
O=C(C1CCC(Cn2c(=S)[nH]c3ccccc3c2=O)CC1)N1CCN(c2ccccn2)CC1 (stereo not given) | i | i | i | i | i | . | .
CCOc1ccc(NC(=O)CN(C)C(=O)c2ccccc2-n2cnnn2)cc1OCC | i | i | i | i | i | . | .
CC(=O)Nc1ccc(S(=O)(=O)N2CCN(C(=O)c3ncoc3-c3ccc(C)cc3)CC2)cc1 | i | i | i | i | i | . | .
Nc1sc(-c2ccccc2)cc1C(=O)N/N=C/c1ccc(Cl)cc1 | i | i | 4.7* | i | i | 28%* | i | RGS4 block valid=14%*
Cc1cc2cc(C(c3nnnn3Cc3ccco3)N3CCc4ccccc43)c(=O)[nH]c2cc1C (stereo not given) | i | i | 5.3* | i | i | i | i | RGS4 block valid=13%*
COc1ccccc1C(=O)NC(=O)COC(=O)CCOc1cc(C)ccc1C | i | i | i | i | i | . | .
COc1ccc(C(=O)COC(=O)CCN2C(=O)[C@@H]3[C@H](C2=O)[C@@H]2C[C@H]3C(Br)C2Br)cc1 (stereo not given in full) | i | i | i | i | i | . | .
Cc1c(NC(=O)CCc2ccccc2)cccc1[N+](=O)[O-] | i | i | i | i | i | . | .
CC(C)(C)[C@H]1CCC(=O)N([C@H](CN=[N+]=[N-])Cc2ccccc2)CC1 | i | i | i | i | i | . | .
Cc1c(C(=O)N2CC(C)OC(C)C2)[nH]c2ccc(Br)cc12 (stereo not given) | i | i | i | i | i | . | .
COc1ccc(C(=O)Oc2ccc(N(C)S(=O)(=O)c3ccccc3)cc2)cc1[N+](=O)[O-] | i | i | i | i | i | . | .
Cc1ccc(NC(=O)C2=C(c3ccccc3)S(=O)(=O)CCS2(=O)=O)cc1 | i | i | 15* | i | i | i | 16%* | RGS4 block valid=28%*
Cc1sc(N)nc1-c1ccc(Oc2ccccc2)cc1 | i | i | i | i | i | . | .
COc1ccc([N+](=O)[O-])cc1NC(=O)C(C)OC(=O)CSC(C)C(=O)Nc1cc(C)on1 (stereo not given) | i | i | i | i | i | . | .
O=C(COc1ccc(Cl)cc1)N(Cc1ccc(F)cc1)C1CCS(=O)(=O)C1 (stereo not given) | i | i | i | i | i | . | .
Cc1ccc(NC(=O)Cn2nnc(-c3ccccc3NC(=O)c3cccs3)n2)cc1 | i | i | i | i | i | . | .
CNc1nc(Cl)c(SC)c(NCc2ccc(F)cc2)n1 | i | i | i | i | i | . | .
CC1=NN(Cc2ccccc2)C(=O)C1C(c1ccncc1)C(C#N)C#N (stereo not given) | i | i | 4.8* | i | i | i | i | RGS4 block valid=7.5%*
C=C1C(=O)[C@@]23[C@H](O)C[C@@H]4C(C)(C)CC[C@H](O)[C@@]4(C)[C@@H]2CC[C@@H]1[C@H]3O | i | i | 4.9* | i | i | i | i | RGS4 block valid=i
O=c1nc(N2CCCCC2)nc(Nc2ccccc2)[nH]1 | i | i | i | i | i | i | i | RGS4 block valid=i
CSc1ccc(S(=O)(=O)Nc2ccc(S(=O)(=O)Nc3ccc(C)cc3)cc2)cc1 | i | i | 5* | i | i | i | i | RGS4 block valid=28%*
CCn1c(C(=O)OC)cc2c1ccn2-c1ccc(F)cc1 | i | i | i | i | i | i | i
CC(=O)Nc1cccc(Oc2ccc3c(c2)C(=O)NC3=O)c1 | i | i | i | i | i | . | .
COc1ccc(Nc2nc(-c3ccncc3)nc3ccccc23)cc1 | i | i | i | i | i | . | .
O=C(Nc1cccc(S(=O)(=O)NC2=NCCC2)c1)c1cc(-c2ccco2)nc2ccccc12 | i | i | i | i | i | . | .
SMILES | MrgX1 agonist | MrgX1 antagonist | RGS4 inh | RGS4 pot | MrgX1 allo act | M3R Ca ctr | RGS4 inh ctr2 | others
O=C(NCc1nnc(SCC(=O)N2CCCC2)o1)c1c(F)cccc1F | i | i | i | i | i | . | .
CC(CCc1ccccc1)NCc1cccc2ccccc12 (stereo not given) | i | i | i | i | i | . | .
CC(/C=N/n1c(-c2ccc(C)cc2)n[nH]c1=S)=C\c1ccco1 | i | i | i | i | i | . | .
CN(CCCNC(=O)Cn1c(=O)c2cccn2c2ccccc21)Cc1ccccc1 | i | i | 23* | i | i | i | i | RGS4 block valid=i
COc1ccc(OC)c(C2=Nn3c(nnc3C3CCCCC3)SC2)c1 | i | i | i | i | i | . | .
CCCOc1ccc(Oc2nc(-c3ccncc3)nc3ccccc23)cc1 | i | i | i | i | i | . | .
Cc1ccc(/C=C/C(=O)NCCc2c[nH]c3ccccc23)o1 | i | i | i | i | i | . | .
O=c1oc(-c2ccc(Cl)c(Cl)c2)nn1-c1ccc(C(F)(F)F)cn1 | i | i | i | i | i | . | .
CCc1nnc(NC(=O)c2cc(C)nc3ccccc23)s1 | i | i | i | i | i | . | .
c1ccc(-c2cn(-c3ccccc3)c3ncnc(N4CCCCC4)c23)cc1 | i | i | i | i | i | . | .
CC(C)c1ccc(C(CC(=O)O)NC(=O)c2cccs2)cc1 (stereo not given) | i | i | i | i | i | . | .
O=C1N/C(=C/c2cccs2)C(=O)N1Cc1ccccc1F | i | i | i | i | i | . | .
NC(=O)CC(NC(=O)Cc1ccc(Cl)cc1)c1ccc(NC2CCN(Cc3ccccc3)CC2)c([N+](=O)[O-])c1 (stereo not given) | i | i | i | i | i | i | i | RGS4 block valid=i
